# Test results published in ChEMBL document CHEMBL1828575, “Design, synthesis and antiproliferative activities of biarylolefins based on polyhydroxylated and carbohydrate scaffolds” (Eur J Med Chem, 2011).
# Experiments:
# Assay type in all cases: functional
# LOX IMVI = test: Cytotoxicity against human LOXIMVI cells assessed as cellular growth at 10 uM after 48 hrs by SRB assay
# How it was run: (§1)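 NCI60 single-dose screen of cells in RPMI 1640 with 5% FBS and 2 mM L-glutamine, preincubated 24 h at 37 °C, 5% CO₂. Cells were then exposed 48 h to compound added from DMSO stock. TCA-fixed, stained with 0.4% SRB in 1% acetic acid, dye solubilised in 10 mM Tris base and read at 515 nm. Growth is given as percent of untreated control.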
# OVCAR-3 [1] = test: Antitumor activity against human OVCAR3 cells after 48 hrs by SRB assay; details: OVCAR-3, 48 h; for CC50: read-out: LC50 (the source's name)
# How it was run: (§2)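 NCI60 panel in RPMI 1640 with 5% FBS and 2 mM L-glutamine. Cells were plated at 5000–40,000/well by doubling time, held 24 h, then time-zero plates were TCA-fixed. Five concentrations (10-fold or half-log dilutions of DMSO stocks) were applied for 48 h at 37 °C, 5% CO2. Cells were fixed with cold TCA (10% final adherent, 16% suspension) and stained with 0.4% SRB. Bound dye was dissolved in 10 mM Tris and read at 515 nm. GI50, TGI and LC50 were calculated per line.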
# COLO 205 = test: Cytotoxicity against human COLO205 cells assessed as cellular growth at 10 uM after 48 hrs by SRB assay; how it was run: as §1
# UACC-62 [2] = test: Antitumor activity against human UACC62 cells after 48 hrs by SRB assay; details: UACC-62, 48 h
# How it was run: (§3)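 NCI60 panel cells grown in RPMI 1640 with 5% FBS and 2 mM L-glutamine, plated at 5000–40,000 cells/well and preincubated 24 h at 37 °C, 5% CO₂. Compound was added from DMSO at five concentrations, 10-fold or 1/2 log dilutions, then incubated 48 h.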
# SNB-75 = test: Antitumor activity against human SNB75 cells after 48 hrs by SRB assay; details: SNB-75, 48 h; for CC50: read-out: LC50 (the source's name); how it was run: as §3
# MDA-MB-468 = test: Cytotoxicity against human MDA-MB-468 cells assessed as cellular growth at 10 uM after 48 hrs by SRB assay
# How it was run: (§4)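 NCI-60 panel lines grown in RPMI 1640 with 5% FBS and 2 mM L-glutamine. Plated at 5000–40,000 cells/well and preincubated 24 h at 37 °C, 5% CO₂, with time-zero plates fixed in TCA. Compounds, dissolved in DMSO and diluted in medium, were applied for 48 h. Cells were TCA-fixed (10% final for adherent, 16% for suspension) and stained with 0.4% SRB in 1% acetic acid. Dye was solubilised in 10 mM Tris base and read at 515 nm; growth was expressed as a percentage of untreated control.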
# HCT-116 = test: Antitumor activity against human HCT116 cells after 48 hrs by SRB assay; details: HCT-116, 48 h; how it was run: as §2
# SK-MEL-5 = test: Cytotoxicity against human SK-MEL-5 cells assessed as cellular growth at 10 uM after 48 hrs by SRB assay; how it was run: as §4
# MDA-MB-435 = test: Cytotoxicity against human MDA-MB-435 cells assessed as cellular growth at 10 uM after 48 hrs by SRB assay; how it was run: as §4
# A498 = test: Antitumor activity against human A498 cells after 48 hrs by SRB assay; details: A498, 48 h; how it was run: as §2
# EKVX = test: Cytotoxicity against human EKVX cells assessed as cellular growth at 10 uM after 48 hrs by SRB assay; how it was run: as §1
# NCI-H226 [3] = test: Antitumor activity against human NCI-H226 cells after 48 hrs by SRB assay; details: NCI-H226, 48 h; how it was run: as §2
# MDA-MB-231 = test: Cytotoxicity against human MDA-MB-231 cells assessed as cellular growth at 10 uM after 48 hrs by SRB assay; how it was run: as §4
# SK-OV-3 = test: Cytotoxicity against human SKOV3 cells assessed as cellular growth at 10 uM after 48 hrs by SRB assay; how it was run: as §4
# SF-539 = test: Antitumor activity against human SF539 cells after 48 hrs by SRB assay; details: SF-539, 48 h; for CC50: read-out: LC50 (the source's name); how it was run: as §3
# SF-268 = test: Cytotoxicity against human SF268 cells assessed as cellular growth at 10 uM after 48 hrs by SRB assay; how it was run: as §4
# RPMI-8226 = test: Cytotoxicity against human RPMI8226 cells assessed as cellular growth at 10 uM after 48 hrs by SRB assay; how it was run: as §4
# 786-0 = test: Cytotoxicity against human 786-0 cells assessed as cellular growth at 10 uM after 48 hrs by SRB assay; how it was run: as §1
# SW-620 = test: Antitumor activity against human SW620 cells after 48 hrs by SRB assay; details: SW-620, 48 h; how it was run: as §3
# NCI-H226 [4] = test: Cytotoxicity against human NCI-H226 cells assessed as cellular growth at 10 uM after 48 hrs by SRB assay; how it was run: as §4
# OVCAR-3 [5] = test: Cytotoxicity against human OVCAR3 cells assessed as cellular growth at 10 uM after 48 hrs by SRB assay; how it was run: as §4
# NCI-H522 = test: Cytotoxicity against human NCI-H522 cells assessed as cellular growth at 10 uM after 48 hrs by SRB assay; how it was run: as §4
# PC-3 = test: Cytotoxicity against human PC3 cells assessed as cellular growth at 10 uM after 48 hrs by SRB assay; how it was run: as §4
# UACC-62 [6] = test: Cytotoxicity against human UACC62 cells assessed as cellular growth at 10 uM after 48 hrs by SRB assay; how it was run: as §4
# HCC 2998 = test: Antitumor activity against human HCC2998 cells after 48 hrs by SRB assay; details: HCC 2998, 48 h; how it was run: as §2
# HT-29 = test: Cytotoxicity against human HT-29 cells assessed as cellular growth at 10 uM after 48 hrs by SRB assay; how it was run: as §1
# KM12 = test: Cytotoxicity against human KM12 cells assessed as cellular growth at 10 uM after 48 hrs by SRB assay; how it was run: as §1
# [7] = read-out: LC50 (the source's name)
# [8] = read-out: pLC50 (the source's name) (converted)
compound,measurement,setting,value
COc1cc(/C(=C2\O[C@@H]([C@H]3COC(C)(C)O3)[C@H]3OC(C)(C)O[C@@H]23)c2ccc3ccccc3c2)cc(OC)c1OC,Activity,LOX IMVI,46.36%
same,GI50,OVCAR-3 [1],2.39 µM
same,TGI,OVCAR-3 [1],5.67 µM
same,CC50,OVCAR-3 [1],21.7 µM
same,Activity,COLO 205,66.91%
same,GI50,UACC-62 [2]; read-out: GI50,7.13 µM
same,CC50,UACC-62 [2]; [7],> 100 µM
same,TGI,UACC-62 [2]; read-out: TGI,67.9 µM
same,GI50,UACC-62 [2]; read-out: pGI50 (converted),3.31 µM
same,CC50,UACC-62 [2]; [8],> 100 µM
same,TGI,UACC-62 [2]; read-out: pTGI (converted),67.6 µM
same,GI50,SNB-75,2.89 µM
same,TGI,SNB-75,7.44 µM
same,CC50,SNB-75,> 100 µM
same,Activity,MDA-MB-468,51.21%
same,GI50,HCT-116,2.51 µM
same,LC50 (concentration giving 50% net cell kill),HCT-116,20.6 µM
same,TGI,HCT-116,5.7 µM
same,Activity,SK-MEL-5,38.25%
same,Activity,MDA-MB-435,26.19%
same,GI50,A498; read-out: GI50,17.8 µM
same,CC50,A498; [7],> 100 µM
same,TGI,A498; read-out: TGI,74.6 µM
same,GI50,A498; read-out: pGI50 (converted),4.37 µM
same,CC50,A498; [8],> 100 µM
same,TGI,A498; read-out: pTGI (converted),> 100 µM
same,Activity,EKVX,53.7%
same,GI50,NCI-H226 [3]; read-out: GI50,3.49 µM
same,CC50,NCI-H226 [3]; [7],> 100 µM
same,TGI,NCI-H226 [3]; read-out: TGI,60 µM
same,GI50,NCI-H226 [3]; read-out: pGI50 (converted),3.47 µM
same,CC50,NCI-H226 [3]; [8],> 100 µM
same,TGI,NCI-H226 [3]; read-out: pTGI (converted),60.3 µM
same,Activity,MDA-MB-231,13.6%
same,Activity,SK-OV-3,51.39%
same,GI50,SF-539,14.3 µM
same,TGI,SF-539,79 µM
same,CC50,SF-539,> 100 µM
same,Activity,SF-268,-16.94%
same,Activity,RPMI-8226,36.83%
same,Activity,786-0,-1.42%
same,GI50,SW-620; read-out: GI50,4.31 µM
same,CC50,SW-620; [7],> 100 µM
same,TGI,SW-620; read-out: TGI,> 100 µM
same,GI50,SW-620; read-out: pGI50 (converted),4.27 µM
same,CC50,SW-620; [8],> 100 µM
same,TGI,SW-620; read-out: pTGI,> 100 µM
same,Activity,NCI-H226 [4],66.92%
same,Activity,OVCAR-3 [5],-6.76%
same,Activity,NCI-H522,8.05%
same,Activity,PC-3,26.98%
same,Activity,UACC-62 [6],46.5%
same,GI50,HCC 2998; read-out: GI50,6.47 µM
same,CC50,HCC 2998; [7],> 100 µM
same,TGI,HCC 2998; read-out: TGI,> 100 µM
same,GI50,HCC 2998; read-out: pGI50 (converted),6.46 µM
same,CC50,HCC 2998; [8],> 100 µM
same,TGI,HCC 2998; read-out: pTGI (converted),> 100 µM
same,Activity,HT-29,40.98%
same,Activity,KM12,33.42%
COc1ccc(/C(=C2\O[C@@H]([C@H]3COC(C)(C)O3)[C@H]3OC(C)(C)O[C@@H]23)c2cc(OC)c(OC)c(OC)c2)cc1O,Activity,LOX IMVI,47.56%
same,GI50,OVCAR-3 [1],2.39 µM
same,TGI,OVCAR-3 [1],5.67 µM
same,CC50,OVCAR-3 [1],21.7 µM
same,Activity,COLO 205,120.67%
same,GI50,UACC-62 [2]; read-out: GI50,22.9 µM
same,CC50,UACC-62 [2]; [7],> 100 µM
same,TGI,UACC-62 [2]; read-out: TGI,57.6 µM
same,GI50,UACC-62 [2]; read-out: pGI50 (converted),22.9 µM
same,CC50,UACC-62 [2]; [8],> 100 µM
same,TGI,UACC-62 [2]; read-out: pTGI (converted),57.5 µM
same,GI50,SNB-75,2.89 µM
same,TGI,SNB-75,7.44 µM
same,CC50,SNB-75,> 100 µM
same,Activity,MDA-MB-468,112.6%
same,GI50,HCT-116,> 100 µM
same,LC50 (concentration giving 50% net cell kill),HCT-116,> 100 µM
same,TGI,HCT-116,> 100 µM
same,Activity,SK-MEL-5,61.79%
same,Activity,MDA-MB-435,-10.2%
same,GI50,A498; read-out: GI50,32.1 µM
same,CC50,A498; [7],> 100 µM
same,TGI,A498; read-out: TGI,97.4 µM
same,GI50,A498; read-out: pGI50 (converted),32.4 µM
same,CC50,A498; [8],> 100 µM
same,TGI,A498; read-out: pTGI (converted),97.7 µM
same,Activity,EKVX,100.52%
same,GI50,NCI-H226 [3]; read-out: GI50,64.7 µM
same,CC50,NCI-H226 [3]; [7],> 100 µM
same,TGI,NCI-H226 [3]; read-out: TGI,> 100 µM
same,GI50,NCI-H226 [3]; read-out: pGI50 (converted),64.6 µM
same,CC50,NCI-H226 [3]; [8],> 100 µM
same,TGI,NCI-H226 [3]; read-out: pTGI (converted),> 100 µM
same,Activity,MDA-MB-231,54.45%
same,Activity,SK-OV-3,90.14%
same,GI50,SF-539,3.15 µM
same,TGI,SF-539,8.75 µM
same,CC50,SF-539,86 µM
same,Activity,SF-268,37.84%
same,Activity,RPMI-8226,36.38%
same,Activity,786-0,86.28%
same,GI50,SW-620; read-out: GI50,7.28 µM
same,CC50,SW-620; [7],> 100 µM
same,TGI,SW-620; read-out: TGI,> 100 µM
same,GI50,SW-620; read-out: pGI50 (converted),7.24 µM
same,CC50,SW-620; [8],> 100 µM
same,TGI,SW-620; read-out: pTGI,> 100 µM
same,Activity,NCI-H226 [4],112.98%
same,Activity,OVCAR-3 [5],58.27%
same,Activity,NCI-H522,51.79%
same,Activity,PC-3,29.4%
same,Activity,UACC-62 [6],82.85%
same,GI50,HCC 2998; read-out: GI50,31.1 µM
same,CC50,HCC 2998; [7],> 100 µM
same,TGI,HCC 2998; read-out: TGI,80.4 µM
same,GI50,HCC 2998; read-out: pGI50 (converted),30.9 µM
same,CC50,HCC 2998; [8],> 100 µM
same,TGI,HCC 2998; read-out: pTGI (converted),81.3 µM
same,Activity,HT-29,113.24%
same,Activity,KM12,5.71%
